Calls of active or inactive are those of the source. The calls are words filed in the database; no cut-off is given here.
Key:
[1] = target: Voltage-gated L-type calcium channel (Rattus norvegicus, UniProt P22002+Q02485+P27732); assay: Affinity to bind dihydropyridine receptor (DHP receptor) by inhibiting the radioligand [3H]nitrendipine; type: protein assay
Summary of the method: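 [3H]nitrendipine displacement, rat brain cortical membranes. Each compound first screened at 1000 nM; if inhibition exceeded 40%, a four- to seven-point curve with unlabeled compound was run. IC50 generally mean of two experiments, each in triplicate. ">1000 nM" means under 40% inhibition of control binding at 1000 nM.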

[2] = organism: Rattus norvegicus; assay: Cardiovascular activity in isolated rat heart, concentration producing 25% increase in LV + dP/dtmax.; type: functional
Summary of the method: (§1)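 Isolated Langendorff-perfused rat heart. Coronary flow (CF), LV +dP/dtmax and heart rate recorded during exposure to test agent. Value is the concentration giving a 25% rise in CF or in LV +dP/dtmax, mean ± SE. At least two hearts per compound.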

[3] = organism: Rattus norvegicus; assay: Cardiovascular activity in isolated rat heart, concentration producing 25% increase in CF (cardiac flow).; type: functional; summary of the method: as §1
[4] = organism: Rattus norvegicus; assay: Compound was tested for the cardiovascular activity in isolated rat heart. Value represents the concentration producing 25% increase in CF (cardiac flow); NA indicates not active; type: functional; summary of the method: as §1
[5] = organism: Oryctolagus cuniculus; assay: Vasorelaxant effect at a concentration of 10e-4 M on rabbit aortic rings previously contracted with 50 mM KCl.; type: functional, Aorta; design: unit not given here
Summary of the method: (§2)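 Rabbit aortic rings precontracted with 50 mM KCl or 1.0 μM norepinephrine, then exposed to increasing concentrations of test agent. Relaxation recorded at each concentration.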

[6] = organism: Oryctolagus cuniculus; assay: Vasorelaxant effect at a concentration of 10e-6 M on rabbit aortic rings previously contracted with 50 mM KCl.; type: functional, Aorta; design: unit not given here; summary of the method: as §2
[7] = organism: Oryctolagus cuniculus; assay: Vasorelaxant effect at a concentration of 10e-6 M on rabbit aortic rings previously contracted with 1.0 uM Norepinephrine.; type: functional, Aorta; design: unit not given here; summary of the method: as §2
[8] = organism: Oryctolagus cuniculus; assay: Vasorelaxant effect at a concentration of 10e-7 M on rabbit aortic rings previously contracted with 1.0 uM Norepinephrine.; type: functional, Aorta; design: unit not given here; summary of the method: as §2
[9] = organism: Oryctolagus cuniculus; assay: Vasorelaxant effect at a concentration of 10e-4 M on rabbit aortic rings previously contracted with 1.0 uM Norepinephrine.; type: functional, Aorta; design: unit not given here; summary of the method: as §2
[10] = organism: Oryctolagus cuniculus; assay: Vasorelaxant effect at a concentration of 10e-5 M on rabbit aortic rings previously contracted with 50 mM KCl.; type: functional, Aorta; design: unit not given here; summary of the method: as §2
[11] = organism: Oryctolagus cuniculus; assay: Vasorelaxant effect at a concentration of 10e-7 M on rabbit aortic rings previously contracted with 50 mM KCl.; type: functional, Aorta; design: unit not given here; summary of the method: as §2
[12] = organism: Oryctolagus cuniculus; assay: Vasorelaxant effect at a concentration of 10e-5 M on rabbit aortic rings previously contracted with 1.0 uM Norepinephrine.; type: functional, Aorta; design: unit not given here; summary of the method: as §2
[13] = organism: Rattus norvegicus; assay: Compound was tested for the cardiovascular activity in isolated rat heart. Value represents the concentration producing 25% increase in LV + dP/dtmax; NA indicates not active; type: functional; summary of the method: as §1
[14] = organism: Oryctolagus cuniculus; assay: Vasorelaxant effect at a concentration of 10e-9 M on rabbit aortic rings previously contracted with 50 mM KCl.; type: functional; details: Aorta; summary of the method: as §2
[15] = organism: Oryctolagus cuniculus; assay: Vasorelaxant effect at a concentration of 10e-8 M on rabbit aortic rings previously contracted with 1.0 uM Norepinephrine.; type: functional; details: Aorta; summary of the method: as §2
[16] = organism: Oryctolagus cuniculus; assay: Vasorelaxant effect at a concentration of 10e-8 M on rabbit aortic rings previously contracted with 50 mM KCl.; type: functional; details: Aorta; summary of the method: as §2
[17] = organism: Oryctolagus cuniculus; assay: Vasorelaxant effect at a concentration of 10e-9 M on rabbit aortic rings previously contracted with 1.0 uM Norepinephrine.; type: functional; details: Aorta; summary of the method: as §2

Compound	IC50 [1] [nM]	EC25 [2]	EC25 [3]	EC25 [4]	further results
CCO/C(O)=C1\C(C[S+]([O-])c2ccccc2)=NC(C)=C(C#N)C1c1ccccc1Cl (stereo unspecified)	> 1000	0.91 µM	0.54 µM	–	–
CCOC(=O)C1=C(C[S+]([O-])c2ccccc2)NC(C)=C(C#N)C1c1cccc([N+](=O)[O-])c1 (stereo in doubt; 32b)	–	–	–	inactive	–
CCOC(=O)C1=C(C[S+]([O-])c2ccccc2)NC(C)=C(C#N)C1c1ccccc1C(F)(F)F (stereo in doubt; 29a)	–	–	–	inactive	–
CCO/C(O)=C1\C(CS(=O)(=O)c2ccccc2F)=NC(C)=C(C#N)C1c1ccccc1C(F)(F)F (stereo unspecified)	> 1000	0.39 µM	0.09 µM	–	–
CCO/C(O)=C1\C(CS(=O)(=O)c2ccccc2)=NC(C)=C(C#N)C1c1ccccc1C(F)(F)F (stereo unspecified)	120	0.11 µM	0.07 µM	–	Vasorelaxant effect [5]: 80; Vasorelaxant effect [6]: 24; Vasorelaxant effect [7]: 7; Vasorelaxant effect [8]: 5; Vasorelaxant effect [9]: 23; Vasorelaxant effect [10]: 67; Vasorelaxant effect [11]: 4; Vasorelaxant effect [12]: 13
CC1=C(C#N)C(c2ccccc2C(F)(F)F)/C(=C(\O)OC(C)C)C(CS(=O)(=O)c2ccccc2)=N1 (stereo unspecified)	390	inactive	<0.1 µM	–	–
CCO/C(O)=C1\C(CS(=O)(=O)c2ccccc2Cl)=NC(C)=C(C#N)C1c1ccccc1C(F)(F)F (stereo unspecified)	> 500	0.36 µM	0.35 µM	–	–
CC1=C(C#N)C(c2ccccc2C(F)(F)F)/C(=C(\O)OCCN2CCCCC2)C(C[S+]([O-])c2ccccc2)=N1 (stereo unspecified)	> 1000	–	–	inactive	EC25 [13]: inactive
CCO/C(O)=C1\C(CS(=O)(=O)c2ccncc2)=NC(C)=C(C#N)C1c1ccccn1 (stereo unspecified)	> 1000	–	–	inactive	EC25 [13]: inactive
CCOC(=O)C1=C(C[S+]([O-])c2ccccc2)N(CCN(CC)CC)C(C)=C(C#N)C1c1ccccc1C(F)(F)F (stereo unspecified)	> 1000	0.33 µM	0.5 µM	–	–
CCO/C(O)=C1\C(C[S+]([O-])c2ccncc2)=NC(C)=C(C#N)C1c1ccccc1C(F)(F)F (stereo unspecified)	1100	1.2 µM	inactive	–	–
CCO/C(O)=C1\C(CS(=O)(=O)c2ccccc2)=NC(C)=C(C#N)C1C1CCCCC1 (stereo unspecified)	> 1000	1.09 µM	0.52 µM	–	–
NITROPRUSSIDE	–	–	–	–	Vasorelaxant effect ([5]; Aorta): 52.1; Vasorelaxant effect [14]: -5.9; Vasorelaxant effect ([6]; Aorta): 22; Vasorelaxant effect [15]: 0.7; Vasorelaxant effect ([7]; Aorta): 22.8; Vasorelaxant effect ([8]; Aorta): 7; Vasorelaxant effect ([9]; Aorta): 55.8; Vasorelaxant effect [16]: -4.8; Vasorelaxant effect ([10]; Aorta): 40.4; Vasorelaxant effect [17]: -0.003; Vasorelaxant effect ([11]; Aorta): 5.6; Vasorelaxant effect ([12]; Aorta): 39.8
CCOC(=O)C1=C(C[S+]([O-])c2ccccc2)NC(C)=C(C#N)C1c1cccc([N+](=O)[O-])c1 (stereo in doubt; 32a)	–	–	–	inactive	–
CCOC(=O)C1=C(C[S+]([O-])c2ccccc2)NC(C)=C(C#N)C1c1ccccc1C(F)(F)F (stereo in doubt; 29b)	2800	0.17 µM	1.3 µM	–	–

Source: ChEMBL document CHEMBL1125592, “Calcium channel blocking and positive inotropic activities of ethyl 5-cyano-1,4-dihydro-6-methyl-2-[(phenylsulfonyl)methyl]-4-aryl-3- pyridine-carboxylate and analogues. Synthesis and structure-activity relationships” (J Med Chem, 1991)
